# Results pooled from the literature.
# Compare with care: the assays were run in different laboratories.
# Target: Mitogen-activated protein kinase 11 (MAPK11, Homo sapiens, UniProt Q15759)
SMILES,observed,mode,method,tested at,measurement,value
CC(C)(O)[C@H]1CC[C@H](Nc2ccc3ncc(-c4cccc(C(F)(F)F)c4)n3n2)CC1,enzyme activity,inhibitor,,1 µM,remaining activity,103%
CN1CCC2(CC1)NC(=O)c1c(c3ccc(Cl)c(Cl)c3n1C)C2C#N (racemic),thermal stability,,DSF,10 µM,ΔTm,0.4 °C
CCN(CC)CCNC(=O)c1c(C)[nH]c(/C=C2\C(=O)Nc3ccc(F)cc32)c1C,enzyme activity,inhibitor,,10 µM,inhibition,3%
Cn1c2c(c3ccc(Cl)c(Cl)c31)C(C#N)C1(CCCC1)NC2=O (stereo not drawn),thermal stability,,DSF,10 µM,ΔTm,0.9 °C
Cn1nc(C(=O)NCc2ccc(C(=O)O)cc2)cc1-c1ccc2[nH]ccc2c1,cell-free assay,,competition with immobilised ligand,0.1 µM,remaining binding,86%
COc1cc(Cl)c(C(=O)N[C@@H](CN[C@H]2CC[C@@H](N)CC2)Cc2ccc(C#N)cc2)cc1-c1ccc(CN[C@H](C)c2ccc(C)cc2)o1,enzyme activity,inhibitor,,1 µM,remaining activity,92%
CNC(=O)c1cc(Oc2ccc(NC(=O)Nc3ccc(Cl)c(C(F)(F)F)c3)cc2)ccn1,cell-free assay,,,0.5 µM,remaining signal,46.9%
Cc1sc(C(=O)NC2COC2)cc1-n1cc(NC(=O)Nc2c(F)cccc2Cl)cn1,enzyme activity,inhibitor,,10 µM,remaining activity,94.3%
O=C(NCCCC1CCCCC1)c1ccc(CNC(=O)c2cnn(-c3ccccc3)c2C(F)(F)F)cc1,cell-free assay,,competition with immobilised ligand,0.1 µM,remaining binding,100%
Cn1c2c(c3ccc(Cl)c(Cl)c31)C(C#N)C1(CCNCC1)NC2=O (racemic),thermal stability,,DSF,10 µM,ΔTm,0.2 °C
O=C(O)[C@H]1[C@H](Cn2nnc3ccccc3c2=O)CC[C@@H]1C(=O)c1ccc(OCCC2CCOCC2)cc1,cell-free assay,,competition with immobilised ligand,1 µM,remaining binding,78%
CCC1(CC)NC(=O)c2c(c3ccc(Cl)c(Cl)c3n2C)C1C#N (stereo not drawn),thermal stability,,DSF,10 µM,ΔTm,0.1 °C
COc1cccc2c(NCc3ccccc3)nc(-n3c(N)nc4ccccc43)nc12,target engagement in cells,inhibitor,chemoproteomics,20 mM,inhibition,-9.6%
Cn1c(=O)n(-c2ccc(C(C)(C)C#N)cc2)c2c3cc(-c4cnc5ccccc5c4)ccc3ncc21,enzyme activity,inhibitor,,10 µM,remaining activity,96%
Cn1c2c(c3ccc(Cl)c(Cl)c31)C(C#N)C1(CCOCC1)NC2=O (stereo not drawn),thermal stability,,DSF,10 µM,ΔTm,0.4 °C
c1ccc(CNc2nc(N3CCOc4ccccc43)nc3c2CCCC3)cc1,target engagement in cells,inhibitor,chemoproteomics,20 mM,inhibition,-9.7%
O=C(Nc1cnn(-c2csc(C(=O)NC3COC3)c2)c1)Nc1ccccc1Cl,enzyme activity,inhibitor,,5 µM,remaining activity,101%
Cc1ccc(NC(=O)c2ccc(C)c(C(F)(F)F)c2)cc1C#Cc1nn(C2CCC(O)CC2)c2ncnc(N)c12 (stereo not drawn),cell-free assay,,,10 µM,remaining signal,-2%
O=C(N1CCS(=O)(=O)CC1)N1C[C@H](c2ccc(OC(F)(F)F)cc2)C[C@H](c2nc(C3CC3)no2)C1,cell-free assay,,competition with immobilised ligand,1 µM,remaining binding,100%
Cn1c2c(Cl)c(Cl)ccc2c2cc(N)[nH]c(=O)c21,thermal stability,,DSF,10 µM,ΔTm,1.8 °C
O=C1Nc2ccc(Cl)cc2C1=Cc1cc(Cl)c(O)c(Cl)c1,cell-free assay,,,0.5 µM,remaining signal,99.2%
CN([C@@H]1CCc2c(CC(=O)O)c3ccccc3n2C1)S(=O)(=O)c1ccc(F)cc1,cell-free assay,,competition with immobilised ligand,1 µM,remaining binding,88%
COc1cc(Nc2cnc(C#N)c(O[C@H](C)CN(C)C)n2)ncc1-c1cnn(C)c1,enzyme activity,inhibitor,radiometric,1 µM,remaining activity,96%
COc1cc2ncnc(Nc3ccc(Oc4ccccc4)c(C)c3C)c2cc1OC,enzyme activity,inhibitor,,1 µM,inhibition,6%
Cc1ccc(Nc2nccc(N(C)c3ccc4c(C)n(C)nc4c3)n2)cc1S(N)(=O)=O,enzyme activity,inhibitor,,0.3 µM,inhibition,-6%
CC(C)(C)c1nc(-c2cccc(NS(=O)(=O)c3c(F)cccc3F)c2F)c(-c2ccnc(N)n2)s1,enzyme activity,inhibitor,radiometric,1 µM,remaining activity,104%
O=C(Nc1cnc(Oc2ccc(F)cc2)nc1)N1CCc2ncccc2[C@@H]1c1ccc(F)cc1,cell-free assay,,competition with immobilised ligand,1 µM,remaining binding,84%
O=C(CSc1nc2nccnc2c(=O)n1CCc1ccccc1)Nc1nccs1,enzyme activity,inhibitor,,10 µM,inhibition,5%
CN(c1ncccc1CNc1nc(Nc2ccc3c(c2)CC(=O)N3)ncc1C(F)(F)F)S(C)(=O)=O,enzyme activity,inhibitor,,1 µM,inhibition,7.8%
FC(F)c1nc2ccccc2n1-c1nc(N2CCOCC2)nc(N2CCOCC2)n1,enzyme activity,inhibitor,,10 µM,remaining activity,95%
Nc1nc(Nc2ccccc2)sc1C(=O)c1c(F)cccc1F,enzyme activity,inhibitor,,10 µM,remaining activity,12%
COc1ccc2c(O[C@@H]3C[C@H]4C(=O)N[C@]5(C(=O)O)CC5/C=C\CCCCC[C@H](NC(=O)OC5CCCC5)C(=O)N4C3)cc(-c3csc(NC(=O)C(C)C)n3)nc2c1C (stereo partly drawn),cell-free assay,,competition with immobilised ligand,1 µM,remaining binding,100%
CNCc1ccc(-c2cc(-c3nc(-c4ccc(S(=O)(=O)C(C)C)cc4)cnc3N)on2)cc1,enzyme activity,inhibitor,,2 µM,inhibition,11%
N#CCCc1ccc2c(c1)-c1[nH]c3ccc([N+](=O)[O-])cc3c1CC(=O)N2,cell-free assay,,,0.5 µM,remaining signal,101%
CCC(=O)N[C@@H]1CC[C@H](C(=O)N(C)c2ccc(-c3nc4ccccc4o3)cc2)C1,cell-free assay,,competition with immobilised ligand,1 µM,remaining binding,83%
Cc1cc(NC(=O)c2cccc3cc(-c4cccc5[nH]nc(N)c45)ccc23)ccc1F,enzyme activity,inhibitor,,0.1 µM,activity vs control,69%
O=C1NC(=O)c2cc(Nc3ccc(F)cc3)c(Nc3ccc(F)cc3)cc21,cell-free assay,,,0.5 µM,remaining signal,94.6%
Cn1c2c(c3ccc(Cl)c(Cl)c31)C(C#N)C1(CCN(C(=O)OC(C)(C)C)CC1)NC2=O (racemic),thermal stability,,DSF,10 µM,ΔTm,-0.8 °C
CNc1cccc2cc(C(=O)Nc3ccc(C(=O)O)cc3)c(=O)[nH]c12,enzyme activity,inhibitor,,10 µM,inhibition,-2.4%
